Experimental data reported in ChEMBL document CHEMBL3046081, “Phytotoxic effect, uptake, and transformation of biochanin A in selected weed species” (J Agric Food Chem, 2012).
The source made the active and inactive calls. The rule behind the calls is not given here.

Columns and labels:
Silene noctiflora = assay: Phytotoxicity against Silene noctiflora assessed as root growth inhibition after 2 weeks by agar medium bioassay; format: functional, organism-based; conditions: 336 h
Summary of the method: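 Agar bioassay with eight biochanin A doses (0–400 µM). Seeds were pregerminated 48 h at room temperature, then 10 seedlings (1–2 mm radicle) were placed per Petri dish. Plants grew 2 weeks at 24 ± 1 °C under a 16 h light/8 h dark cycle. Root length was measured, and EC values were taken from a four-parameter log-logistic nonlinear regression fit.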

Leaf = assay: Drug recovery in leaf of Secale cereale (rye) at 5 ng/g by LC-MS analysis
Shoot [1] = assay: Drug metabolism in Silene noctiflora shoot assessed as transformation to dihydrobiochanin A at 20 uM after 14 days measured per gm of dry weight by LC-MS analysis; format: ADME; conditions: 336 h
Summary of the method: (§1)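 Pregerminated seeds, 14 per container, transplanted onto 0.5% agar medium containing biochanin A. Grown at 24 ± 1 °C under a 16 h light/8 h dark photoperiod and harvested 14 days after transplanting. Roots and shoots collected separately, blotted, washed twice, then freeze-dried. Tissue extracted by ASE at 40 °C and analysed by LC-ESI-MS against commercial standards. Two replicates per treatment.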

Shoot [2] = assay: Drug uptake in Echinochloa crus-galli (barnyard grass) shoot at 20 uM after 14 days measured per gm of dry weight by LC-MS analysis; format: ADME; conditions: 336 h
Summary of the method: (§2)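 Pregerminated seeds (14 per container) were grown on 20 mL 0.5% agar medium containing biochanin A, at 24 ± 1 °C with a 16 h light/8 h dark cycle. There were two replicates per treatment: 14 containers for S. noctiflora, 9 for G. molle and E. crus-galli. At 14 days, roots and shoots were harvested separately, washed, blotted and freeze-dried. Extraction was ASE at 40 °C, 1600 psi, 3 cycles. Analysis was LC-ESI-MS SIM against standards.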

Shoot [3] = assay: Drug metabolism in Geranium molle shoot assessed as transformation to dihydrobiochanin A at 20 uM after 14 days measured per gm of dry weight by LC-MS analysis; format: ADME; conditions: 336 h; summary of the method: as §1
Shoot [4] = assay: Drug metabolism in Echinochloa crus-galli (barnyard grass) shoot assessed as transformation to genistein at 20 uM after 14 days measured per gm of dry weight by LC-MS analysis; format: ADME; conditions: 336 h; summary of the method: as §1
Shoot [5] = assay: Drug metabolism in Silene noctiflora shoot assessed as transformation to sissotrin at 400 uM after 14 days measured per gm of dry weight by LC-MS analysis; format: ADME; conditions: 336 h; summary of the method: as §2
Shoot [6] = assay: Drug uptake in Geranium molle shoot at 400 uM after 14 days measured per gm of dry weight by LC-MS analysis; format: ADME; conditions: 336 h; summary of the method: as §2
Root [7] = assay: Drug uptake in Silene noctiflora root at 20 uM after 14 days measured per gm of dry weight by LC-MS analysis; format: ADME; conditions: 336 h; summary of the method: as §2
Root [8] = assay: Drug metabolism in Silene noctiflora root assessed as transformation to dihydrobiochanin A at 400 uM after 14 days measured per gm of dry weight by LC-MS analysis; format: ADME; conditions: 336 h; summary of the method: as §1
Shoot [9] = assay: Drug metabolism in Geranium molle shoot assessed as transformation to sissotrin at 20 uM after 14 days measured per gm of dry weight by LC-MS analysis; format: ADME; conditions: 336 h; summary of the method: as §1
Shoot [10] = assay: Drug metabolism in Echinochloa crus-galli (barnyard grass) shoot assessed as transformation to sissotrin at 20 uM after 14 days measured per gm of dry weight by LC-MS analysis; format: ADME; conditions: 336 h; summary of the method: as §1
Shoot [11] = assay: Drug metabolism in Silene noctiflora shoot assessed as transformation to genistein at 20 uM after 14 days measured per gm of dry weight by LC-MS analysis; format: ADME; conditions: 336 h; summary of the method: as §1
Root [12] = assay: Drug metabolism in Echinochloa crus-galli (barnyard grass) root assessed as transformation to pratensein at 400 uM after 14 days measured per gm of dry weight by LC-MS analysis; format: ADME; conditions: 336 h; summary of the method: as §1
Root [13] = assay: Drug metabolism in Geranium molle root assessed as transformation to sissotrin at 400 uM after 14 days measured per gm of dry weight by LC-MS analysis; format: ADME; conditions: 336 h; summary of the method: as §1
Amaranthus caudatus = assay: Phytotoxicity against Amaranthus caudatus assessed as root growth inhibition at 100 to 400 uM after 2 weeks by agar medium bioassay; format: functional, organism-based
Summary of the method: (§3)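 Agar bioassay with eight biochanin A doses (0–400 µM). Seeds were pregerminated 48 h at room temperature, then 10 seedlings were placed per Petri dish and grown 2 weeks at 24 ± 1 °C under a 16 h light/8 h dark cycle. […]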

Shoot [14] = assay: Drug metabolism in Geranium molle shoot assessed as transformation to genistein at 20 uM after 14 days measured per gm of dry weight by LC-MS analysis; format: ADME; conditions: 336 h; summary of the method: as §1
Root [15] = assay: Drug metabolism in Echinochloa crus-galli (barnyard grass) root assessed as transformation to p-coumaric acid at 20 uM after 14 days measured per gm of dry weight by LC-MS analysis; format: ADME; conditions: 336 h; summary of the method: as §1
Root [16] = assay: Drug metabolism in Silene noctiflora root assessed as transformation to dihydrobiochanin A at 20 uM after 14 days measured per gm of dry weight by LC-MS analysis; format: ADME; conditions: 336 h; summary of the method: as §1
Lolium perenne = assay: Phytotoxicity against Lolium perenne (perennial ryegrass) assessed as root growth inhibition at 100 to 400 uM after 2 weeks by agar medium bioassay; format: functional, organism-based; summary of the method: as §3
Shoot [17] = assay: Drug metabolism in Silene noctiflora shoot assessed as transformation to pratensein at 400 uM after 14 days measured per gm of dry weight by LC-MS analysis; format: ADME; conditions: 336 h; summary of the method: as §2
Root [18] = assay: Drug metabolism in Silene noctiflora root assessed as transformation to sissotrin at 400 uM after 14 days measured per gm of dry weight by LC-MS analysis; format: ADME; conditions: 336 h; summary of the method: as §1
Root [19] = assay: Drug metabolism in Geranium molle root assessed as transformation to pratensein at 20 uM after 14 days measured per gm of dry weight by LC-MS analysis; format: ADME; conditions: 336 h; summary of the method: as §1
Root [20] = assay: Drug uptake in Geranium molle root at 400 uM after 14 days measured per gm of dry weight by LC-MS analysis; format: ADME; conditions: 336 h; summary of the method: as §2
Root [21] = assay: Drug uptake in Echinochloa crus-galli (barnyard grass) root at 20 uM after 14 days measured per gm of dry weight by LC-MS analysis; format: ADME; conditions: 336 h; summary of the method: as §2
Shoot [22] = assay: Drug metabolism in Geranium molle shoot assessed as transformation to sissotrin at 400 uM after 14 days measured per gm of dry weight by LC-MS analysis; format: ADME; conditions: 336 h; summary of the method: as §1
Shoot [23] = assay: Drug metabolism in Silene noctiflora shoot assessed as transformation to pratensein at 20 uM after 14 days measured per gm of dry weight by LC-MS analysis; format: ADME; conditions: 336 h; summary of the method: as §1
Shoot [24] = assay: Drug metabolism in Echinochloa crus-galli (barnyard grass) shoot assessed as transformation to dihydrobiochanin A at 400 uM after 14 days measured per gm of dry weight by LC-MS analysis; format: ADME; conditions: 336 h; summary of the method: as §1
Root [25] = assay: Drug metabolism in Echinochloa crus-galli (barnyard grass) root assessed as transformation to sissotrin at 20 uM after 14 days measured per gm of dry weight by LC-MS analysis; format: ADME; conditions: 336 h; summary of the method: as §1
Root [26] = assay: Drug metabolism in Echinochloa crus-galli (barnyard grass) root assessed as transformation to dihydrobiochanin A at 20 uM after 14 days measured per gm of dry weight by LC-MS analysis; format: ADME; conditions: 336 h; summary of the method: as §1
Shoot [27] = assay: Drug metabolism in Silene noctiflora shoot assessed as transformation to genistein at 400 uM after 14 days measured per gm of dry weight by LC-MS analysis; format: ADME; conditions: 336 h; summary of the method: as §1
Root [28] = assay: Drug metabolism in Echinochloa crus-galli (barnyard grass) root assessed as transformation to dihydrobiochanin A at 400 uM after 14 days measured per gm of dry weight by LC-MS analysis; format: ADME; conditions: 336 h; summary of the method: as §1

Drug recovery (Leaf): 93%
Drug metabolism (Shoot [1]): 0 µmol
Drug uptake (Shoot [2]): 0.05 µmol
Drug metabolism (Shoot [3]): 0.01 µmol
Drug metabolism (Shoot [4]): 0.28 µmol
Drug metabolism (Shoot [5]): 4.34 µmol
Drug uptake (Shoot [6]): 1.13 µmol
Drug uptake (Root [7]): 4.65 µmol
Drug metabolism (Root [8]): 0.07 µmol
Drug metabolism (Shoot [9]): 1.5 µmol
Drug metabolism (Shoot [10]): 0 µmol
Drug metabolism (Shoot [11]): 0.24 µmol
Drug metabolism (Root [12]): 0.35 µmol
Drug metabolism (Root [13]): 123.61 µmol
Drug metabolism (Shoot [14]): 0.09 µmol
Drug metabolism (Root [15]): 0.15 µmol
Drug metabolism (Root [16]): 0.01 µmol
Drug metabolism (Shoot [17]): 0.06 µmol
Drug metabolism (Root [18]): 2.99 µmol
Drug metabolism (Root [19]): 0.66 µmol
Drug uptake (Root [20]): 11.46 µmol
Drug uptake (Root [21]): 1.75 µmol
Drug metabolism (Shoot [22]): 2.41 µmol
Drug metabolism (Shoot [23]): 0.1 µmol
Drug metabolism (Shoot [24]): 0.27 µmol
Drug metabolism (Root [25]): 0.48 µmol
Drug metabolism (Root [26]): 0.05 µmol
Drug metabolism (Shoot [27]): 0.15 µmol
Drug metabolism (Root [28]): 0.27 µmol
Compound: COc1ccc(-c2coc3cc(O)cc(O)c3c2=O)cc1 [BIOCHANIN]
EC25 (Silene noctiflora): 5.2 µM
EC50 (Silene noctiflora): 35.8 µM
Activity (Amaranthus caudatus): inactive
Activity (Lolium perenne): inactive
